What all share (assay type): functional, organism-based
Assay [1] has as its system Human betaherpesvirus 5. As to the kind of experiment: Antiviral activity against HCMV Towne infected in human HFF cells assessed as reduction in plaque formation treated with compound following viral infection at MOI of 1 PFU/cell and measured at 10 days post-infection in presence of letermovir by crystal violet staining based assay. The settings on record: Human betaherpesvirus 5, strain Towne, 240 h.

In assay [2] the test system is Human betaherpesvirus 5. As to the kind of experiment: Antiviral activity against GCV-resistant HCMV Towne infected in human HFF cells assessed as reduction in plaque formation at 0.1 to 10 uM treated with compound for 24 hrs followed by viral infection at MOI of […] and measured after 10 days by crystal violet staining based assay. The settings on record: strain Towne. In a few lines: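 Overlay of DMEM with 0.5% carboxymethylcellulose and 4% FBS, 37 °C. After 10 days plaques stained with crystal violet and counted. Data are mean ± SD of triplicates from a representative experiment.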

The test system of assay [3] is Human betaherpesvirus 5. The assay is described as follows: Inhibition of viral protein expression in HCMV Towne infected in human HFF cells assessed as reduction in UL84 expression at 3 uM treated with compound following viral infection at MOI of 1 PFU/cell measured at 72 hrs post infection by Western blot analysis. The note with it: strain Towne. In a few lines:
(§1)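 HFFs infected with HCMV Towne (MOI 1), then treated with compound. Lysates taken at 72 hpi, equal protein loaded on 8–10% Tris-glycine SDS-PAGE and transferred to PVDF. Primary antibodies overnight at 4 °C, HRP secondary, chemiluminescent detection; β-actin as loading control.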

In assay [4] the test system is Human betaherpesvirus 5. As to the kind of experiment: Inhibition of viral protein expression in HCMV Towne infected in human HFF cells assessed as reduction in UL44 expression at 3 uM treated with compound for 24 hrs followed by viral infection at MOI of 1 PFU/cell measured at 72 hrs post infection by Western blot analysis. The note with it: strain Towne. In a few lines: (§2)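 HFFs pretreated with compound, then infected with HCMV Towne at MOI 1, 0.1 or 0.01. Viral proteins in cell lysates detected at 72 hpi by SDS-PAGE (8–10%), PVDF transfer and chemiluminescent immunoblot. Images from a representative experiment.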

Assay [5] relates to Human betaherpesvirus 5. As to the kind of experiment: Antiviral activity againstpp28-luciferase expressing HCMV Towne infected in human HFF cells assessed as reduction in viral replication treated with compound following viral infection at MOI of 1 PFU/cells measured after 3 days in presence of GCV by luciferase reporter gene assay. The note with it: Human betaherpesvirus 5, strain Towne, 72 h. In a few lines:
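HFFs in 96-well plates were infected with pp28-luciferase Towne HCMV, in which luciferase is driven by the UL99 late promoter, at MOI 1. A dose-response of each drug alone gave its EC₅₀. Combinations started at twice each EC₅₀ in DMEM with 4% FBS, followed by two-fold serial dilutions, and were added after infection. Luciferase was read in cell lysates at 72 hpi. The Bliss ratio is observed over expected inhibition.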
(In general: In a reporter assay the amount or activity of a reporter protein is the signal.)

Assay [6] has as its system Human betaherpesvirus 5. As to the kind of experiment: Inhibition of viral protein expression in HCMV Towne infected in human HFF cells assessed as reduction in IE1 expression at 3 uM treated with compound following viral infection at MOI of 1 PFU/cell measured at 72 hrs post infection by Western blot analysis. The note with it: strain Towne. In a few lines:
as §1

Assay [7] deals with Human betaherpesvirus 5. The assay is described as follows: Antiviral activity against HCMV TB40 infected in human HFF cells assessed as reduction in plaque formation treated with compound following viral infection and incubated for 8 to 10 days by crystal violet staining based assay. The settings on record: Human betaherpesvirus 5, TB40, HFF.
Assay [8] concerns Human betaherpesvirus 5. As to the kind of experiment: Inhibition of viral protein expression in HCMV Towne infected in human HFF cells assessed as reduction in IE2 expression at 3 uM treated with compound following viral infection at MOI of 1 PFU/cell measured at 72 hrs post infection by Western blot analysis. The note with it: strain Towne. In short, it runs like this: as §1
(In general: A western blot detects proteins with antibodies after separation by electrophoresis.)

For assay [9], the system named is Human betaherpesvirus 5. The assay is described as follows: Antiviral activity against GCV-resistant HCMV Towne infected in human HFF cells assessed as reduction in plaque formation treated with compound following viral infection and incubated for 8 to 10 days by crystal violet staining based assay. The settings on record: Human betaherpesvirus 5, strain Towne.

In assay [10] the test system is Human betaherpesvirus 5. As to the kind of experiment: Inhibition of viral protein expression in HCMV Towne infected in human HFF cells assessed as reduction in UL84 expression at 3 uM treated with compound for 24 hrs followed by viral infection at MOI of 1 PFU/cell measured at 72 hrs post infection by Western blot analysis. The settings on record: strain Towne. In short, it runs like this: as §2

Active and inactive are the calls of the source. No cut-off for these calls is given here.

`COc1ccc(Cl)cc1C(=O)Nc1ccc(NC(=O)c2ccco2)cc1`: the EC50 came out at 0.32 µM with Human betaherpesvirus 5 [1], 0.72 µM in the assay with Human betaherpesvirus 5 [5], 0.12 µM in the assay on Human betaherpesvirus 5 [7] and 0.25 µM with Human betaherpesvirus 5 [9]. Moreover, in the assay with Human betaherpesvirus 5 [2], the outcome was Active. Further, the inhibition entry in the assay with Human betaherpesvirus 5 [3], with Human betaherpesvirus 5 [4], in the assay on Human betaherpesvirus 5 [6], in the assay with Human betaherpesvirus 5 [8] and in the assay with Human betaherpesvirus 5 [10] was “inactive” each time.

Broadly, the EC50 is the concentration needed to bring the measured effect to its halfway point.

The values are drawn from ChEMBL document CHEMBL4354867, “Validation and Characterization of Five Distinct Novel Inhibitors of Human Cytomegalovirus” (J Med Chem, 2020).
